From ChEMBL document CHEMBL3870359, “Design and Synthesis of Novel Meta-Linked Phenylglycine Macrocyclic FVIIa Inhibitors” (ACS Med Chem Lett, 2017)

Tests used:
[1] = Half life in human liver microsomes; assay type: ADME
[2] = Permeability of the compound at pH 7.4 by PAMPA; assay type: ADME; details: read-out: permeability
[3] = Permeability of the compound at pH 5.5 by PAMPA; assay type: ADME; details: read-out: permeability
[4] = target: T1, Coagulation factor VII/tissue factor (Homo sapiens, UniProt P08709); assay: Inhibition of recombinant human factor-7a/TF using S2288 as substrate measured after 60 mins at 37 degC; assay type: protein-complex assay
Procedure, shortened: (§1)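 Ki determined against recombinant human TF/FVIIa enzyme, each value averaged from two experiments. The assay was first run at 25 °C and later moved to 37 °C to better approximate physiological conditions.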

[5] = Anticoagulant activity in factor 7 deficient human plasma assessed as concentration required for prolongation of prothrombin time; assay type: functional
Procedure, shortened: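 Clotting (prothrombin time) assay in FVII-deficient human plasma. Read-out is the compound concentration that prolongs clotting time 2-fold (EC2X, μM).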

[6] = Half life in rat liver microsomes; assay type: ADME
Kallikrein-1 = Kallikrein-1 (Homo sapiens, UniProt P06870); assay: Inhibition of tissue Kallikrein-1 (unknown origin)
[7] = target: Vitamin K-dependent protein C (Homo sapiens, UniProt P04070); assay: Inhibition of activated protein C (unknown origin)
[8] = target: T1, Coagulation factor VII/tissue factor; assay: Inhibition of recombinant human factor-7a/TF using S2288 as substrate measured after 60 mins at 25 degC; assay type: protein-complex assay; procedure, shortened: as §1
[9] = Oral bioavailability in rat; assay type: ADME, organism-based; details: in vivo

T1 sequence (P08709 61-212 limits assumed): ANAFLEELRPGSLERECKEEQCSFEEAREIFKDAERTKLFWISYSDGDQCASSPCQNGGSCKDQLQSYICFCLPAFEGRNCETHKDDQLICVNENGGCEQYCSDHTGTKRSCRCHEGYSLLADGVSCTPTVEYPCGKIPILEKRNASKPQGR
T1 sequence (P08709 213-466 limits assumed): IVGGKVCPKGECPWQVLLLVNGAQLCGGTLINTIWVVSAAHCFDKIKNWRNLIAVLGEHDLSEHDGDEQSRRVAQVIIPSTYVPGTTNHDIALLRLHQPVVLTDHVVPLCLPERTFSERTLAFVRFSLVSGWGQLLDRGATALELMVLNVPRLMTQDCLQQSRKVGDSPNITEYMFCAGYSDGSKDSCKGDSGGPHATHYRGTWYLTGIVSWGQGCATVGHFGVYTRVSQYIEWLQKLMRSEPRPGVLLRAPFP
T1 sequence (P13726 33-295 partner limits assumed): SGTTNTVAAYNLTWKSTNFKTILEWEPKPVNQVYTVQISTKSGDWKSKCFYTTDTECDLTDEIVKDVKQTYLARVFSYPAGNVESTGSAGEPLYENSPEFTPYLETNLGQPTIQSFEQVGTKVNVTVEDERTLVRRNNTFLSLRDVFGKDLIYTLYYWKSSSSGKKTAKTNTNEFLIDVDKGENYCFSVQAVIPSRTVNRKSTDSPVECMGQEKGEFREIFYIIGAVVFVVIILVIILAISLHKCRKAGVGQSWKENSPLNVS
Chain of Vitamin K-dependent protein C (P04070 43-197 limits assumed): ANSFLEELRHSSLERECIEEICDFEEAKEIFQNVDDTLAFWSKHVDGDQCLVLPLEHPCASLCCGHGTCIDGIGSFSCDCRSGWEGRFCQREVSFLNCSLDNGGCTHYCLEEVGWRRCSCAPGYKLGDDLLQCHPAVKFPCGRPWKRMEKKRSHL
Chain of Vitamin K-dependent protein C (P04070 212-461 limits assumed): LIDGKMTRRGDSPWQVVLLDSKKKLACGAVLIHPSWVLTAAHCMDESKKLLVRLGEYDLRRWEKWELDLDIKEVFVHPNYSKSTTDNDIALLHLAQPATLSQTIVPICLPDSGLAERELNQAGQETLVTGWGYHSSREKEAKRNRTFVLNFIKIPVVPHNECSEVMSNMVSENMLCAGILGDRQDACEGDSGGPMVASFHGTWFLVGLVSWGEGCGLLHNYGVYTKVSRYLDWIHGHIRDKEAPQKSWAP
Chain of Kallikrein-1 (P06870 whole entry): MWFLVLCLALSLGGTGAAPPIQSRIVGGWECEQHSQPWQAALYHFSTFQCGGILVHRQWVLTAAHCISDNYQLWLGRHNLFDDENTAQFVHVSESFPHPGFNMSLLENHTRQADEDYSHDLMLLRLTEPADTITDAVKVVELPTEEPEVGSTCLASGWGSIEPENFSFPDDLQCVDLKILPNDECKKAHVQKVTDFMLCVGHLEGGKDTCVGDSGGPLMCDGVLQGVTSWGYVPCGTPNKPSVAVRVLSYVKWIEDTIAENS

| Structure (SMILES) | half-life [1] [min] | Ki [4] [nM] | half-life [6] [min] | Ki [8] [nM] | 2PT [5] [µM] | also measured |
| --- | --- | --- | --- | --- | --- | --- |
| COc1c(F)cc2cc1CCC(=O)Nc1ccc(S(=O)(=O)C3CC3)c(c1)CN(C)C(=O)[C@@H]2Nc1ccc2c(N)ncc(F)c2c1 | 14 | 410 | 8 | – | 41 | – |
| CN1Cc2cc(ccc2S(=O)(=O)C2CC2)NC(=O)CCc2cc(ccc2F)[C@@H](Nc2ccc3c(N)ncc(F)c3c2)C1=O | – | 210 | – | – | 26 | – |
| COc1cc2cc(c1)[C@@H](Nc1ccc3c(N)ncc(F)c3c1)C(=O)N(C)Cc1cc(ccc1S(=O)(=O)C1CC1)NC(=O)CC2 | 15 | 290 | 46 | – | 14 | Papp [2]: 29 ×10⁻⁶ cm/s; Papp [3]: 1.5 ×10⁻⁶ cm/s |
| CN1Cc2cc(ccc2S(=O)(=O)C2CC2)NC(=O)CCc2cc(ccc2C2CC2)[C@@H](Nc2ccc3c(N)ncc(F)c3c2)C1=O | 26 | 77 | 5 | – | 26 | – |
| CN1Cc2cc(ccc2S(=O)(=O)C2CC2)NC(=O)CCc2cccc(c2)[C@@H](Nc2ccc3c(N)ncc(F)c3c2)C1=O | 13 | 260 | 33 | – | 10 | Papp [2]: 12 ×10⁻⁶ cm/s; Papp [3]: 6.7 ×10⁻⁶ cm/s; bioavailability [9]: 3.7% |
| CN1Cc2cc(ccc2S(=O)(=O)C2CC2)NC(=O)NCCc2cccc(c2)[C@@H](Nc2ccc3c(N)ncc(F)c3c2)C1=O | – | – | – | 17 | – | – |
| CN1CCc2cccc(c2)[C@@H](Nc2ccc3c(N)ncc(F)c3c2)C(=O)N(C)Cc2cc(ccc2S(=O)(=O)C2CC2)NC1=O | 5 | 200 | 6 | 14 | – | Papp [2]: 22 ×10⁻⁶ cm/s; F ([9]; BLD = below limit of detection): Bld |
| CN1Cc2cc(ccc2S(=O)(=O)C2CC2)NC(=O)OCc2cccc(c2)[C@@H](Nc2ccc3c(N)nccc3c2)C1=O | – | – | – | 260 | – | – |
| CN1Cc2cc(ccc2S(=O)(=O)C2CC2)NC(=O)N(Cc2ccccc2)CCc2cccc(c2)[C@@H](Nc2ccc3c(N)ncc(F)c3c2)C1=O | – | – | – | 80 | – | – |
| CN1Cc2cc(ccc2S(=O)(=O)C2CC2)NC(=O)CCc2cc(ccc2O)[C@@H](Nc2ccc3c(N)ncc(F)c3c2)C1=O | – | 92 | – | – | 14 | – |
| COc1ccc2cc1[C@H](C)CN(C)C(=O)Nc1ccc(S(=O)(=O)C3CC3)c(c1)CN(C)C(=O)C2Nc1ccc2c(N)nccc2c1 (mixture of isomers) | 6 | – | 6 | 47 | – | – |
| CN1Cc2cc(ccc2S(=O)(=O)C2CC2)NC(=O)N(CC2CCC2)CCc2cccc(c2)C(Nc2ccc3c(N)ncc(F)c3c2)C1=O (racemic) | – | – | – | 150 | – | – |
| CN1Cc2cc(ccc2S(=O)(=O)C2CC2)NC(=O)N(CC2CC2)CCc2cccc(c2)C(Nc2ccc3c(N)ncc(F)c3c2)C1=O (racemic) | 5 | – | 12 | 59 | – | – |

Further molecules by falling Ki [4], results first:

| half-life [1] [min] | Ki [4] [nM] | half-life [6] [min] | Ki [8] [nM] | Structure (SMILES) | 2PT [5] [µM] | also measured |
| --- | --- | --- | --- | --- | --- | --- |
| 14 | 67 | 74 | – | C[C@H]1CC(=O)Nc2ccc(S(=O)(=O)C3CC3)c(c2)CN(C)C(=O)[C@H](Nc2ccc3c(N)ncc(F)c3c2)c2ccc(OCC(F)F)c1c2 | 23 | Ki (Kallikrein-1): 23 nM; Ki [7]: 5700 nM |
| – | 58 | – | < 5 | CN1Cc2cc(ccc2S(=O)(=O)C2CC2)NC(=O)CCc2cccc(c2)[C@@H](Nc2ccc3c(N)nccc3c2)C1=O | – | – |
| 32 | 27 | 64 | – | CN1Cc2cc(ccc2S(=O)(=O)C2CC2)NC(=O)CCc2cc(ccc2OCC(F)F)[C@@H](Nc2ccc3c(N)ncc(F)c3c2)C1=O | 15 | Ki (Kallikrein-1): 140 nM; Ki [7]: 1200 nM; Papp [3]: 8.8 ×10⁻⁶ cm/s |
| 23 | 26 | 23 | – | CN1Cc2cc(ccc2S(=O)(=O)C2CC2)NC(=O)CCc2cc(ccc2OCC2CC2)[C@@H](Nc2ccc3c(N)ncc(F)c3c2)C1=O | 29 | – |
| 14 | 18 | 16 | – | COc1ccc2cc1CCC(=O)Nc1ccc(S(=O)(=O)C3CC3)c(c1)CN(C)C(=O)[C@@H]2Nc1ccc2c(N)ncc(F)c2c1 | 11 | Papp [2]: 54 ×10⁻⁶ cm/s; Papp [3]: 35 ×10⁻⁶ cm/s |
| – | 6.3 | – | – | CN1CCc2cccc(c2)[C@@H](Nc2ccc3c(N)nccc3c2)C(=O)N(C)Cc2cc(ccc2S(=O)(=O)C2CC2)NC1=O | – | – |
| 4 | 3.8 | 4 | < 5 | COc1ccc2cc1[C@@H](C)CN(C)C(=O)Nc1ccc(S(=O)(=O)C3CC3)c(c1)CN(C)C(=O)[C@@H]2Nc1ccc2c(N)ncc(F)c2c1 | – | – |
| 31 | 0.24 | 39 | – | C[C@@H]1CC(=O)Nc2ccc(S(=O)(=O)C3CC3)c(c2)CN(C)C(=O)[C@H](Nc2ccc3c(N)ncc(F)c3c2)c2ccc(OCC(F)F)c1c2 | 3.5 | Ki (Kallikrein-1): 9.4 nM; Ki [7]: 39 nM |
